Experimental data: ChEMBL document CHEMBL1144684, “Evaluation of a series of naphthamides as potent, orally active vascular endothelial growth factor receptor-2 tyrosine kinase inhibitors” (J Med Chem, 2008)
≈ marks a conversion by molar mass, not a printed value. Calls of active or inactive are those of the source. The rule behind the calls is not given here.

Tests used:
Rattus norvegicus = experiment: Inhibition of VEGF-induced angiogenesis in VEGF-soaked disk implanted in Sprague-Dawley rat cornea assessed as number of blood vessels intersecting the midpoint between disk and limbus after 7 days; format: functional; details: 168 h
[1] = biological target: Hepatocyte growth factor receptor (Homo sapiens, UniProt P08581); experiment: Inhibition of c-Met
Liver microsomes [2] = experiment: Metabolic stability assessed as covalent binding in absence of NADPH in human liver microsomes at 10 uM after 1 hr; format: ADME, Microsome
How it was run: (§1)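 14C-labelled compound at 10 µM with human or rat liver microsomes (1 mg/mL) in 0.1 M potassium phosphate pH 7.4, with or without 1 mM NADPH and 1 mM glutathione, 60 min; quenched with ice-cold acetonitrile. Pellet washed with 80% methanol and ethanol/ether, solubilized, protein by BCA, radioactivity by scintillation counting.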

Aurora kinase A = biological target: T1, Aurora kinase A (Homo sapiens, UniProt O14965); experiment: Inhibition of Aurora A
T1 sequence (O14965 whole entry): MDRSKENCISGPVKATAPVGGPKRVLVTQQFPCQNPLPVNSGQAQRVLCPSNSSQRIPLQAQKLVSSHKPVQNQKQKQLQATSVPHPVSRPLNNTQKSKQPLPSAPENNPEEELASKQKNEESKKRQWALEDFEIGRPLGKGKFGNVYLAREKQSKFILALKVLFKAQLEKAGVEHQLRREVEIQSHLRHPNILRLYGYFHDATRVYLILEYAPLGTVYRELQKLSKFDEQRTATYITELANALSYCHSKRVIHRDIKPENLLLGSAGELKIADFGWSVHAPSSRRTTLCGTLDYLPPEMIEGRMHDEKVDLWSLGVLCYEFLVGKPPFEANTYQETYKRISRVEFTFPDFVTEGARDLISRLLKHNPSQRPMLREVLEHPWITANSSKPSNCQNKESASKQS

Angiopoietin-1 receptor = Angiopoietin-1 receptor (Homo sapiens, UniProt Q02763); experiment: Inhibition of Tie2
[3] = Intrinsic clearance in human liver microsomes at 1 uM; format: ADME, Microsome; details: read-out: Stability
How it was run: (§2)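 Human or rat liver microsomes (0.25 mg protein/mL) with 1 mM NADPH, 2 mM MgCl2 in 50 mM potassium phosphate pH 7.4 at 37 °C; compound 1 µM final. Sampled 0–40 min into acetonitrile, LC-MS/MS; ln % remaining vs time slope gives T1/2; CLint = (0.693/T1/2)/0.25 mg/mL.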

[4] = biological target: Macrophage colony-stimulating factor 1 receptor (Homo sapiens) (UniProt P07333); experiment: Inhibition of c-fms
HUVEC [5] = experiment: Inhibition of VEGF-induced proliferation of HUVEC; format: functional, cell-based; details: Homo sapiens
[6] = biological target: Receptor-type tyrosine-protein kinase FLT3 (Homo sapiens) (UniProt P36888); experiment: Inhibition of Flt3
Liver microsomes [7] = experiment: Metabolic stability assessed as covalent binding in presence of NADPH in human liver microsomes at 10 uM after 1 hr; format: ADME, Microsome; how it was run: as §1
[8] = AUC (0 to infinity) in Sprague-Dawley rat at 10 mg/kg, po; format: ADME, organism-based; design: dose 10 mg/kg, route oral, time infinity; details: plasma
How it was run: (§3)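 Male Sprague–Dawley rats dosed iv via femoral vein as DMSO solution (1 or 0.5 mg/kg) or po by gavage as OraPlus suspension (pH 2.0–2.2 with methanesulfonic acid; 10 or 2 mg/kg). Serial jugular blood over 12–24 h; plasma acetonitrile precipitation, LC-MS/MS (MRM) with internal standard; noncompartmental parameters.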

[9] = biological target: Vascular endothelial growth factor receptor 3 (Homo sapiens) (UniProt P35916); experiment: Inhibition of human VEGFR3
[10] = Oral bioavailability in Sprague-Dawley rat at 10 mg/kg; format: ADME, organism-based; details: in vivo
How it was run: (§4)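 Male Sprague–Dawley rats given 1 mg/kg iv via femoral vein as DMSO solution or 10 mg/kg by oral gavage as OraPlus suspension, pH adjusted to 2.0–2.2 with methanesulfonic acid. Serial jugular blood over 12–24 h; plasma protein-precipitated with acetonitrile, quantified by LC-MS/MS (MRM) with internal standard; noncompartmental parameters.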

[11] = Clearance in Sprague-Dawley rat at 1 mg/kg, iv; format: ADME, organism-based; design: dose 1 mg/kg, route intravenous; details: in vivo; how it was run: as §3
[12] = Volume of distribution at steady state in Sprague-Dawley rat at 1 mg/kg, iv; format: ADME, organism-based; design: dose 1 mg/kg, route intravenous; details: in vivo, read-out: Vdss; how it was run: as §4
[13] = Half life in Sprague-Dawley rat at 1 mg/kg, iv; format: ADME, organism-based; design: dose 1 mg/kg, route intravenous; details: in vivo; how it was run: as §3
Liver microsomes [14] = experiment: Metabolic stability assessed as covalent binding in presence of NADPH and GSH in human liver microsomes at 10 uM after 1 hr; format: ADME, Microsome; how it was run: as §1
[15] = biological target: Tyrosine-protein kinase Lyn (Homo sapiens, UniProt P07948); experiment: Inhibition of Lyn
HUVEC [16] = experiment: Selectivity of IC50 for VEGF-induced proliferation over IC50 for bFGF-induced proliferation of HUVEC; format: functional, Homo sapiens
How it was run: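 HUVECs were seeded at 3000 cells/well in DMEM/10% FBS with pen/strep and cultured for 22 h. They were preincubated 2 h with serially diluted compound, then stimulated with 50 ng/mL VEGF or 20 ng/mL bFGF for 72 h at 37 °C, 5% CO2. Cells were washed, frozen at -70 °C and stained with CyQuant. IC50s came from a four-parameter logistic fit, averaged over ≥2 experiments; the VEGF IC50 was compared against the bFGF IC50.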

Aurora kinase B = Aurora kinase B (Homo sapiens, UniProt Q96GD4); experiment: Inhibition of Aurora B
[17] = AUC in VEGF-soaked disk implanted in Sprague-Dawley rat; format: ADME, organism-based; details: plasma
[18] = Cmax in VEGF-soaked disk implanted in Sprague-Dawley rat; format: ADME, organism-based; details: in vivo
[19] = Tmax in Sprague-Dawley rat at 10 mg/kg, po; format: ADME, organism-based; design: dose 10 mg/kg, route oral; details: in vivo; how it was run: as §4
[20] = biological target: Vascular endothelial growth factor receptor 1 (Homo sapiens, UniProt P17948); experiment: Inhibition of human VEGFR1
[21] = Aqueous solubility in 0.01 N Hcl; format: physicochemical
HUVEC [22] = experiment: Inhibition of bFGF-induced proliferation of HUVEC; format: functional, cell-based; details: Homo sapiens
How it was run: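 HUVEC seeded at 3000/well in DMEM with 10% FBS, 22 h; 2 h preincubation with serial compound dilutions, then 50 ng/mL VEGF or 20 ng/mL bFGF for 72 h at 37 °C. Freeze–thaw, CyQuant DNA dye read-out; IC50 by four-parameter logistic fit, averaged over ≥2 experiments.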

Mus musculus = experiment: Inhibition of VEGF-induced vascular permeability in HEK293 cells expressing mouse recombinant VEGF implanted in CD1 nu/nu mouse assessed as Matrigel plug at 10 mg/kg, po after 6 hrs; format: functional, organism-based; design: dose 10 mg/kg
How it was run: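 HEK293 cells expressing murine VEGF (or vector) suspended in Matrigel, injected sc ventrally into CD-1 nu/nu mice. At 24 h, single oral gavage dose as OraPlus suspension; 6 h later Evans blue quantified in 1 cm2 skin over plug; plasma level taken at 6 h; n = 5/group.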

[23] = biological target: Tyrosine-protein kinase ABL1 (Homo sapiens, UniProt P00519)
[24] = biological target: Tyrosine-protein kinase Fgr (Homo sapiens, UniProt P09769); experiment: Inhibition of FGR
[25] = biological target: Mast/stem cell growth factor receptor Kit (Homo sapiens) (UniProt P10721); experiment: Inhibition of c-Kit
[26] = biological target: Platelet-derived growth factor receptor alpha (Homo sapiens) (UniProt P16234); experiment: Inhibition of PDGFRalpha
[27] = Cmax in Sprague-Dawley rat at 10 mg/kg, po; format: ADME, organism-based; design: dose 10 mg/kg, route oral; details: in vivo; how it was run: as §3
Liver microsomes [28] = experiment: Metabolic stability assessed as covalent binding in presence of NADPH in rat liver microsomes at 10 uM after 1 hr; format: ADME, Microsome; how it was run: as §1
Liver microsomes [29] = experiment: Metabolic stability assessed as covalent binding in absence of NADPH in rat liver microsomes at 10 uM after 1 hr; format: ADME, Microsome; how it was run: as §1
[30] = Intrinsic clearance in rat liver microsomes at 1 uM; format: ADME, Microsome; details: read-out: Stability; how it was run: as §2
Liver microsomes [31] = experiment: Metabolic stability assessed as covalent binding in presence of NADPH and GSH in rat liver microsomes at 10 uM after 1 hr; format: ADME, Microsome; how it was run: as §1
[32] = biological target: Tyrosine-protein kinase Lck (Homo sapiens, UniProt P06239); experiment: Inhibition of Lck
[33] = Half life in Sprague-Dawley rat at 0.5 mg/kg, iv; format: ADME, organism-based; design: dose 0.5 mg/kg, route intravenous; details: in vivo; how it was run: as §3
[34] = Volume of distribution at steady state in Sprague-Dawley rat at 0.5 mg/kg, iv; format: ADME, organism-based; design: dose 0.5 mg/kg, route intravenous; details: in vivo, read-out: Vdss
How it was run: (§5)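 Male Sprague–Dawley rats dosed iv at 0.5 mg/kg as DMSO solution or po at 2 mg/kg as suspension in 100% OraPlus. Serial jugular blood, plasma LC-MS/MS quantitation, noncompartmental analysis.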

[35] = Clearance in Sprague-Dawley rat at 0.5 mg/kg, iv; format: ADME, organism-based; design: dose 0.5 mg/kg, route intravenous; details: in vivo; how it was run: as §3
[36] = Oral bioavailability in Sprague-Dawley rat at 2 mg/kg; format: ADME, organism-based; details: in vivo; how it was run: as §5
[37] = Tmax in Sprague-Dawley rat at 2 mg/kg, po; format: ADME, organism-based; design: dose 2 mg/kg, route oral; details: in vivo; how it was run: as §5
[38] = biological target: Vascular endothelial growth factor receptor 2 (Homo sapiens, UniProt P35968)
[39] = AUC (0 to infinity) in Sprague-Dawley rat at 2 mg/kg, po; format: ADME, organism-based; design: time infinity, dose 2 mg/kg, route oral; details: plasma; how it was run: as §3
[40] = Cmax in Sprague-Dawley rat at 2 mg/kg, po; format: ADME, organism-based; design: dose 2 mg/kg, route oral; details: in vivo; how it was run: as §3

Chain of Angiopoietin-1 receptor (Q02763 whole entry): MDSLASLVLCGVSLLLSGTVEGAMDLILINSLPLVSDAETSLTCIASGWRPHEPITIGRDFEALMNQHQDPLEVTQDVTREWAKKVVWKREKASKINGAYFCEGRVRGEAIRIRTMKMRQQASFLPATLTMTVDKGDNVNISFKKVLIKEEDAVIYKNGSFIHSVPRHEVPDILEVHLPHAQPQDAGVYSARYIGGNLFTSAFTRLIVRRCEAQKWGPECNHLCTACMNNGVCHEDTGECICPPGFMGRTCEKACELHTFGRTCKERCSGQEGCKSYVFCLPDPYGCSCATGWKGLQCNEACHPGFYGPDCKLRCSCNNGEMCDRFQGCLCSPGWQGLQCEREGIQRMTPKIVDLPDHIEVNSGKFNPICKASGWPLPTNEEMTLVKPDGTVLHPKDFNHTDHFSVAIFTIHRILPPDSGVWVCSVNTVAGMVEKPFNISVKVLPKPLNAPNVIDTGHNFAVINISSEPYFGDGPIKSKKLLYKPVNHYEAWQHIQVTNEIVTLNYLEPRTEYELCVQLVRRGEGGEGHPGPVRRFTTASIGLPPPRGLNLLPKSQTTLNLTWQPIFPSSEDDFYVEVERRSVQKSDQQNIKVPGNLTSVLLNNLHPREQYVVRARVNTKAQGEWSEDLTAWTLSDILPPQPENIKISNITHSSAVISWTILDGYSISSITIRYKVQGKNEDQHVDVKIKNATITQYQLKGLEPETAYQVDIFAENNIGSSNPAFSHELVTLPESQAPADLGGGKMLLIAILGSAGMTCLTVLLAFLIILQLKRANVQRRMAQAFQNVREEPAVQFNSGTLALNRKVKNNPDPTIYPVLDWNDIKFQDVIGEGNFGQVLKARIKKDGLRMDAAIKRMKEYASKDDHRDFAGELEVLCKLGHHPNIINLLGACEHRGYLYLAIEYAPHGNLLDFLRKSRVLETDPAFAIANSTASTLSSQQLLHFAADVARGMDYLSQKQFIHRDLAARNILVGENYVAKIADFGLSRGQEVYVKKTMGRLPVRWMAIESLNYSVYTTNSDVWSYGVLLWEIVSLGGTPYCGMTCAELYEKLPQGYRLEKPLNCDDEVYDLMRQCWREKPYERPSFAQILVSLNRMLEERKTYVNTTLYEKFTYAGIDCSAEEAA
Chain of Aurora kinase B (Q96GD4 whole entry): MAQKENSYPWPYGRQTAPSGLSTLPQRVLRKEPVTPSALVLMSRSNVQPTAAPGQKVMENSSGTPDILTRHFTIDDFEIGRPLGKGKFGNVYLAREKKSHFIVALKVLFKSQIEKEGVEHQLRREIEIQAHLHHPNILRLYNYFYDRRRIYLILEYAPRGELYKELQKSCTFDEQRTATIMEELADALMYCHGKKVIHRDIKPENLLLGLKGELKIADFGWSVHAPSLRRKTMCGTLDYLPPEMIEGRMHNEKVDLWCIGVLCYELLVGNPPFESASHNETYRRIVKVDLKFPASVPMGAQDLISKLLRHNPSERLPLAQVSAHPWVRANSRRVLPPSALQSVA
Chain of Hepatocyte growth factor receptor (P08581 whole entry): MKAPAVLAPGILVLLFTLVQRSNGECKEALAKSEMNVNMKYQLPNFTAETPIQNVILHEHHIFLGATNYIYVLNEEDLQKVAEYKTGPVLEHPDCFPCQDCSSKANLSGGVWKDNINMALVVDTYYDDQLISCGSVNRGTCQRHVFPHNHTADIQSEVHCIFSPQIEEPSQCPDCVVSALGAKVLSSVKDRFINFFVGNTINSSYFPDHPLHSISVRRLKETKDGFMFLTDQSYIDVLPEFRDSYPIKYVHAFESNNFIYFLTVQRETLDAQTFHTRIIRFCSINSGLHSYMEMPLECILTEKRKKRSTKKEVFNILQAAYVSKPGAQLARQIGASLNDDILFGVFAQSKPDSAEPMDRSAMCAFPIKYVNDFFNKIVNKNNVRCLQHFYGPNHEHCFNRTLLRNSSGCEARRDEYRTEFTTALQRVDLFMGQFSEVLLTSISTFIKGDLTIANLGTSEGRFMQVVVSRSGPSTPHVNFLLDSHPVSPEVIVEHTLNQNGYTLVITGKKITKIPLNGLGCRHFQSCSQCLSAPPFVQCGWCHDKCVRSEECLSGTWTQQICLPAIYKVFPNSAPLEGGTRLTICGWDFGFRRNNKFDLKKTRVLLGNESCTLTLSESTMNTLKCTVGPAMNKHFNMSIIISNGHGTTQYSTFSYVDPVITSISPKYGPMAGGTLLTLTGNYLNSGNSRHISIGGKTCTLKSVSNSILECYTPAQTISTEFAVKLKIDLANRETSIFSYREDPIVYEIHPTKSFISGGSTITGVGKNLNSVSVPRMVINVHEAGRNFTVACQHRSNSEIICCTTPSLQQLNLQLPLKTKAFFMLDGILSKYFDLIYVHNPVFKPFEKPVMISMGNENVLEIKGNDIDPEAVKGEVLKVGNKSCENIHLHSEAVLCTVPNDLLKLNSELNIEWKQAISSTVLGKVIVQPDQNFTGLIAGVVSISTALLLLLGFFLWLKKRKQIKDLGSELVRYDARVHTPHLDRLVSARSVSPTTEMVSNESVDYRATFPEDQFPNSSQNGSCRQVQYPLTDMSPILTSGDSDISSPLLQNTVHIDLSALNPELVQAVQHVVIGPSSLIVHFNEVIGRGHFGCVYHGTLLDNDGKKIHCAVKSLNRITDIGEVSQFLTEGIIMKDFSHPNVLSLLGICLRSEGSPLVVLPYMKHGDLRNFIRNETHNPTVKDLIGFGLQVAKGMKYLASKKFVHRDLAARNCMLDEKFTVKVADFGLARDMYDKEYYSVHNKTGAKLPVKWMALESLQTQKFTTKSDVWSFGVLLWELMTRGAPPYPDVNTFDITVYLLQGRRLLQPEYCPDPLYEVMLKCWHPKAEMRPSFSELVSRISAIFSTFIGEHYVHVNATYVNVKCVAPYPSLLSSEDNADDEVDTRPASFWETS
Chain of Tyrosine-protein kinase Fgr (P09769 whole entry): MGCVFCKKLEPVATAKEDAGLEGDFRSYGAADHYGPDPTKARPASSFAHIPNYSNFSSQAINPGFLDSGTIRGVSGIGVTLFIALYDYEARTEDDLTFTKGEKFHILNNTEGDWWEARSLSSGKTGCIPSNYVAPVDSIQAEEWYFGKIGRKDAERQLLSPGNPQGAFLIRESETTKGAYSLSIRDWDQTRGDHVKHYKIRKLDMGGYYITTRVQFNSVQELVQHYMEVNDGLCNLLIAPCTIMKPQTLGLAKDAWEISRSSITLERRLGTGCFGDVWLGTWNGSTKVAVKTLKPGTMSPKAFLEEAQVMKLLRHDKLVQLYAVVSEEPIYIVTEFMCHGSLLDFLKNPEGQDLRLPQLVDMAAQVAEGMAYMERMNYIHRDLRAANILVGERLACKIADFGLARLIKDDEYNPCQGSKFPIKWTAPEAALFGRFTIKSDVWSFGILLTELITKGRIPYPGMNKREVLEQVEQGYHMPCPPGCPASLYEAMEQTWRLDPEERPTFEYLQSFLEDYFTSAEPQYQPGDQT
Chain of Vascular endothelial growth factor receptor 1 (P17948 whole entry): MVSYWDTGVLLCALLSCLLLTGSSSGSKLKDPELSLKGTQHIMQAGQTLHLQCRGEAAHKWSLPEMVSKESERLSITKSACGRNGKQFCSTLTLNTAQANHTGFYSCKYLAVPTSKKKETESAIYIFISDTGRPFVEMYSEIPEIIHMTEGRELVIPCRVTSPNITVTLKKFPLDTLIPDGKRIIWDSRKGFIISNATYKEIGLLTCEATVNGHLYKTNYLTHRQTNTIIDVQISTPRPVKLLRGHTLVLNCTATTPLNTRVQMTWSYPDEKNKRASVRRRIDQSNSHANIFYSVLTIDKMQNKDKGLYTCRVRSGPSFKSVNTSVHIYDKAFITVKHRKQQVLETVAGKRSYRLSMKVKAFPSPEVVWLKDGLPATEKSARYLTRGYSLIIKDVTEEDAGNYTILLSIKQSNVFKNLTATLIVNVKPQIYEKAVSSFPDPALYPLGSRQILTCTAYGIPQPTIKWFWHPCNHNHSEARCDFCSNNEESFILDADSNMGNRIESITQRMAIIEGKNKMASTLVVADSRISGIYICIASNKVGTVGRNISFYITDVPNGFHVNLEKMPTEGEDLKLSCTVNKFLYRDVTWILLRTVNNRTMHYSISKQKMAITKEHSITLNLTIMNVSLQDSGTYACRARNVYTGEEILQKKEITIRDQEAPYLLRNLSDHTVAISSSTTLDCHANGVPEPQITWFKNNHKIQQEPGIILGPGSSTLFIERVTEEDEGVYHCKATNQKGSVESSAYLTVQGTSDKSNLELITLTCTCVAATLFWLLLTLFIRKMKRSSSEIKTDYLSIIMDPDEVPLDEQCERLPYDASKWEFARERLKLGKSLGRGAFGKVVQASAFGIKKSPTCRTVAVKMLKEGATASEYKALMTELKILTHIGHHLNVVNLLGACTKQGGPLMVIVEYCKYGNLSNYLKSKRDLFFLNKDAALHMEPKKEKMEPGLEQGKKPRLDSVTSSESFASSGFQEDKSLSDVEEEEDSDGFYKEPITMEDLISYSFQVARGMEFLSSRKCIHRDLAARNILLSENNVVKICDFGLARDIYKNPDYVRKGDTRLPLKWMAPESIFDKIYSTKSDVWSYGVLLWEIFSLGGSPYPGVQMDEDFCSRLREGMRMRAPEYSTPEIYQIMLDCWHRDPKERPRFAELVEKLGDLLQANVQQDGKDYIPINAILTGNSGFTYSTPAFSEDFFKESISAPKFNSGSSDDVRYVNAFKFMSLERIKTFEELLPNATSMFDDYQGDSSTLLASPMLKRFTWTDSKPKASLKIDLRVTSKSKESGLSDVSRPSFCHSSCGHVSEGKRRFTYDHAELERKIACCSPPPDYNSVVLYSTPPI

COc1cc2nccc(Oc3ccc4c(C(=O)NC5CC5)cccc4c3)c2cc1OC
ED50 (Rattus norvegicus): 0.01 mg/kg | IC50 [1]: 20000 nM | Stability (Liver microsomes [2]): 1.5 pmol/mg/h | IC50 (Aurora kinase A): 2000 nM | IC50 (Angiopoietin-1 receptor): 25000 nM | microsomal CLint at 1 µM [3]: 31 µL/min/mg | Activity [4]: Active | IC50 (HUVEC [5]): 0.91 nM | Activity [6]: inactive | Stability (Liver microsomes [7]): 357 pmol/mg/h | AUC(0-inf) [8]: 50200 ng·h/mL | Activity [9]: Active | bioavailability [10]: 66% | clearance [11]: 2.18 mL/min/kg | Vd [12]: 1.04 L/kg | half-life [13]: 8.4 h | Stability (Liver microsomes [14]): 153 pmol/mg/h | IC50 [15]: 27 nM | Selectivity ratio (HUVEC [16]): >100 | IC50 (Aurora kinase B): 118 nM | AUC [17]: 0.32 µM·h | Cmax [18]: 20 nM | Tmax [19]: 2.5 h | Activity [20]: Active | solubility [21]: > 200 µg/mL | IC50 (HUVEC [22]): 170 nM | Cp (Mus musculus): 1 µM | IC50 [23]: 466 nM | IC50 [24]: 396 nM | Activity [25]: Active | Activity [26]: Active | Cmax [27]: 6150 ng/mL | Stability (Liver microsomes [28]): 60 pmol/mg/h | Stability (Liver microsomes [29]): 1.5 pmol/mg/h | microsomal CLint at 1 µM [30]: 21 µL/min/mg | Stability (Liver microsomes [31]): 153 pmol/mg/h | IC50 [32]: 330 nM

COCCNC(=O)c1cccc2cc(Oc3ccnc4cc(OC)c(C(N)=O)cc34)ccc12
half-life [33]: 0.31 h | Vd [34]: 0.751 L/kg | IC50 [1]: 6700 nM | clearance [35]: 50.8 mL/min/kg | bioavailability [36]: 12% | IC50 (Aurora kinase A): 8300 nM | IC50 (Angiopoietin-1 receptor): 8300 nM | microsomal CLint at 1 µM [3]: 4 µL/min/mg | IC50 (HUVEC [5]): 0.8 nM | Tmax [37]: 0.3 h | Selectivity ratio (HUVEC [16]): >100 | IC50 [38]: 22 nM | IC50 (Aurora kinase B): 233 nM | AUC(0-inf) [39]: 164 ng·h/mL | microsomal CLint at 1 µM [30]: 95 µL/min/mg | Cmax [40]: 61 ng/mL

COc1cc2nccc(Oc3ccc4c(C(=O)Nc5ccc(Cl)cc5)cccc4c3)c2cc1OC
IC50 (Aurora kinase A): 371 nM | IC50 (Angiopoietin-1 receptor): 580 nM | IC50 (HUVEC [5]): 7.6 nM | solubility [21]: 1.1 µg/mL (≈ 2.27 µM) | IC50 (HUVEC [22]): 1140 nM
